Only some compounds are listed: those with a hit (about 3.5% of all), similar ones and a draw of the others.
MrgX1 PAM: human MrgX1 positive allosteric modulation, primary screen | AID 588675 | MrgX1-HEK293, Fluo-4 calcium flux, FDSS; stronger effect = higher value | Q96LB2 | actives 0.63% (n = 310,000) | B-score at 10 µM;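 active means plate-corrected calcium response at least 3 library SD above typical, normal starting fluorescence, not activating the receptor alone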;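 further: compound read alongside a low EC10 to EC30 dose of BAM8-22 agonist; peak minus trough fluorescence over baseline measured at the second addition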
Target sequence (Q96LB2 whole entry, looked up): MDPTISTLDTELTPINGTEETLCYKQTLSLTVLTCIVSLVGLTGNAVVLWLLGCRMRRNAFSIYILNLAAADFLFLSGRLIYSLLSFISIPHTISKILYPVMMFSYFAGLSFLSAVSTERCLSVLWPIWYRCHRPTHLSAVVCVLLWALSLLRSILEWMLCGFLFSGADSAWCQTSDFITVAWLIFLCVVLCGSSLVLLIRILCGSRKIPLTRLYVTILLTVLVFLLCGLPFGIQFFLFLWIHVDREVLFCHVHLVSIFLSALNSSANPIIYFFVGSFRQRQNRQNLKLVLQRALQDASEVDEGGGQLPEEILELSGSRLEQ
RGS4 inh: inhibitors of human RGS4 | P49798 | HEK293 M3R/RGS4 inducible, Fluo-4 calcium flux; stronger effect = higher value; triggered by carbachol at its EC20 | B-score at 10 µM | actives 0.45% (n = 310,000);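 active means B-score, a plate-corrected calcium signal, over three deviations above library mean, with baseline fluorescence within five deviations of library mean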;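 further: RGS4 expression induced by doxycycline in cells with stable M3 receptor; B-score is computed from the integrated fluorescence ratio over baseline after carbachol; higher B-score means a larger calcium signal and so more RGS4 inhibition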
Target sequence (P49798 whole entry, looked up): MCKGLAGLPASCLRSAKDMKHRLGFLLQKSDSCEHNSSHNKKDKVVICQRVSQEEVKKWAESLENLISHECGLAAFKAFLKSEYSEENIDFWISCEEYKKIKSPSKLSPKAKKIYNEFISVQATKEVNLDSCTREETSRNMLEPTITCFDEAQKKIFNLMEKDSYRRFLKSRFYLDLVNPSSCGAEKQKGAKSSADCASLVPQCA
MrgX1 agonist: activates human MrgX1 receptor signaling. MrgX1-HEK293 cells, Fluo-4 calcium fluorescence, agonist mode; stronger effect = higher value. Q96LB2. actives 0.44% (n = 310,000). B-score at 10 µM;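 active means calcium response B-score plate-corrected fluorescence ratio at least 3 library SD, with starting fluorescence B-score inside 5 SD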
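Material – MrgX1-expressing HEK293 cells · Input – 15,000 cells seeded per well · Dosing – compound as first of three additions · Times – overnight seeding, then 1 h dark dye loading · Measured by – kinetic Fluo-4 NW fluorescence of intracellular calcium · Read-out – B-scored fluorescence response ratio · Benchmarks – positive and negative control wells on each plate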
MrgX1 antagonist: antagonists of human MrgX1 receptor; Q96LB2; MRGX1-HEK293 calcium flux, Fluo-4, BAM8-22 antagonism; stronger effect = lower value; B-score at 10 µM; actives 1.3% (n = 310,000);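 active means calcium-response B-score plate-corrected more than 3 library SD below zero, starting fluorescence within 5 deviations, no agonist response on first addition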;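 further: peak minus trough fluorescence over baseline after final BAM8-22 challenge near maximal dose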
RGS4 act: RGS4 potentiation or activation; B-score at 10 µM; actives 0.92% (n = 310,000); HEK293 M3R/inducible RGS4, carbachol calcium flux Fluo4; stronger effect = lower value; AID 463111;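 active means B-score of the integrated calcium signal more than 4 SD below the library mean, with starting fluorescence not abnormally high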;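 further: negative B-score means reduced calcium response which marks RGS4 activation or potentiation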
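System – HEK293 FlpIn-TREx cells, stable M3R, doxycycline-inducible RGS4 · Reagent – ECmax carbachol challenge · Times – compound preincubation 20 min at room temperature before agonist · Technique – Fluo4 fluorescence kinetic imaging of calcium · Measure – B score of integrated Fluo4 ratio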
MrgX1 ag reconf: human MrgX1 agonism, re-confirmation screen. MrgX1-HEK293, Fluo-4 calcium fluorescence, FDSS. shares compounds with MrgX1 agonist. actives 78% (n = 600). AID 602412. activation, % at 10 µM;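 active means calcium signal rise, corrected for plate position, at least 3 library SD high, with starting brightness within 5 such deviations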
HEK293 Ca flux: activity in parental HEK293 cells lacking MrgX1; shares compounds with MrgX1 antagonist; Fluo-4 calcium fluorescence, FDSS; fluorescence ratio F(max-min)/F0 at 10 µM; actives 2% (n = 4,000);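 active means duplicate-averaged calcium fluorescence ratio at least three times the standard deviation of buffer wells, a nonspecific response in parental cells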
HEK293 Ca counter: counter-screen for MrgX1 allosteric activators: effect in parental HEK293 cells | fluorescence ratio F(max-min)/F0 at 10 µM | actives 0.4% (n = 4,000) | AID 624114 | shares compounds with MrgX1 antagonist | parental HEK293 calcium flux, Fluo-4 fluorescence ratio; stronger effect = higher value;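 active means calcium fluorescence ratio, averaged over duplicates, at least 3 SD of the buffer-well ratio, meaning a nonspecific response in receptor-free cells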;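 further: untransfected parental HEK293 lacking MrgX1 used as counterscreen for MrgX1 allosteric activators; fluorescence change taken during the second addition on a kinetic imager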
HEK293 Ca cntr2: counter-screen for MrgX1 activators: effect in parental HEK293 cells. actives 8.7% (n = 4,000). fluorescence ratio F(max-min)/F0 at 10 µM. AID 624115. Fluo-4 calcium fluorescence (FDSS); stronger effect = higher value. shares compounds with MrgX1 antagonist;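 active means calcium fluorescence ratio at least three times the spread of buffer wells, meaning a non-specific response in parental cells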
Of the large screens only hits and unclear results are named; the others gave an inactive call (follow-up assays come after a bar, where shown).

O=C(CCN1CCN2CCCC2C1)N1c2ccccc2Sc2ccc(Cl)cc21 (centres undefined)	none
Cc1ccc(-c2[nH]c(-c3ccccc3)nc2SCC(=O)NCC2CCCO2)cc1 (centres undefined)	MrgX1 agonist 34 | MrgX1 ag reconf 239% | HEK293 Ca flux inactive | HEK293 Ca counter inactive | HEK293 Ca cntr2 49
C#CCOCCOCCOCCNc1nc(N2CCOCC2)nc(N2CCN(C(=O)CCCCCCCCCCNC(=O)[C@@H]([C@H](C)CC)n3cc(CCCCCN)nn3)CC2)n1	none (no result: RGS4 inh, RGS4 act)
CN(Cc1cccnc1)C(=O)c1ccc2nc(Cc3ccccc3F)oc2c1	none
O=C1CCCCCN1Sc1ccccc1	MrgX1 agonist 30 | MrgX1 ag reconf 123% | HEK293 Ca flux inactive | HEK293 Ca counter inactive | HEK293 Ca cntr2 inactive
Cc1ccc(C(C(=O)NC2CCCCC2)N2CCN(C(=O)c3ccco3)CC2)cc1 (centres undefined)	none
Cc1cc(C)nc(/N=C(\N)Nc2ccc(OCCC(C)C)cc2)n1	MrgX1 agonist 118 | MrgX1 ag reconf 599.1% | HEK293 Ca flux inactive | HEK293 Ca counter inactive | HEK293 Ca cntr2 124
CC(C)C[C@H]1CN=C(Nc2ccccc2)N1CCc1ccc(F)cc1	MrgX1 agonist 120 (no result: RGS4 inh, RGS4 act) | MrgX1 ag reconf 575% | HEK293 Ca flux inactive | HEK293 Ca counter inactive | HEK293 Ca cntr2 106
O=C1CC(O)(C(F)(F)F)Oc2c1ccc1ccccc21 (centres undefined)	MrgX1 agonist 90 | MrgX1 ag reconf 565% | HEK293 Ca flux inactive | HEK293 Ca counter inactive | HEK293 Ca cntr2 103
Cc1occc1-c1nnc(SCC(=O)N2CCc3ccccc32)o1	MrgX1 agonist 37 | MrgX1 ag reconf 207% | HEK293 Ca flux inactive | HEK293 Ca counter inactive | HEK293 Ca cntr2 inactive
Cc1ccc(S(=O)(=O)Nc2ccc3c(c2)nc2n3CCN(Cc3ccccc3)C2)cc1	MrgX1 agonist 34 | MrgX1 ag reconf inactive | HEK293 Ca flux inactive | HEK293 Ca counter inactive | HEK293 Ca cntr2 inactive
CCSCc1nnc(SCC(=O)Nc2nccs2)n1CC	none
Cc1oc(-c2cccc3ccccc23)nc1CN1CCC[C@H]1CO	none
COc1cccc(CN2CC(C(=O)NCC3CCOCC3)CCC2=O)c1 (centres undefined)	none
O=C(CCN1CCC(c2ccccc2)C1)c1ccc2c(c1)OCCO2 (centres undefined)	MrgX1 agonist 36.4 | MrgX1 ag reconf inactive | HEK293 Ca flux inactive | HEK293 Ca counter inactive | HEK293 Ca cntr2 inactive
ClCC1=Nc2ccccc2Cc2ccccc21	MrgX1 agonist 29 | MrgX1 ag reconf 111% | HEK293 Ca flux inactive | HEK293 Ca counter inactive | HEK293 Ca cntr2 inactive
C/C(=N\OCc1nc2ccccc2c(=O)n1/N=C/c1cc(C)cc([N+](=O)[O-])c1O)c1ccccc1	none
Cc1nn(C)c(C)c1NC(=O)CSc1nc(C2CC2)nc2c1cnn2-c1ccccc1	none
C#CCOCCOCCOCCNc1nc(N2CCN(C(=O)CCCCCCCCCCNC(=O)[C@H](CCCCN)n3cc(C)nn3)CC2)nc(N2CCN(C(=O)CCCCCCCCCCNC(=O)[C@@H]([C@H](C)O)n3cc(C)nn3)CC2)n1	none (no result: RGS4 inh, RGS4 act)
Cc1cccc(NC(=O)CSc2cc(C)c(C#N)c3nc4ccccc4n23)c1	none
Cc1cc(C)nc(/N=C(\N)Nc2cccc(OCc3ccccc3)c2)n1	MrgX1 agonist 153 | MrgX1 ag reconf 522.8% | HEK293 Ca flux inactive | HEK293 Ca counter inactive | HEK293 Ca cntr2 99.9
Cc1c(Cc2ccccc2)sc(/N=C/c2ccc3ccccc3c2)c1C(N)=O	none (no result: RGS4 inh, RGS4 act)
Cc1ccc(-c2nc3c(Cl)cc(Cl)cc3c(=O)n2O)cc1	MrgX1 agonist 105 | MrgX1 ag reconf 482% | HEK293 Ca flux inactive | HEK293 Ca counter inactive | HEK293 Ca cntr2 104
O=C(O)c1ccc(CSc2nc(-c3ccccc3)cc(C(F)(F)F)n2)cc1	none

Screening data as filed in PubChem.
